A short description of assay [1]: In vitro cytotoxicity against uninfected ATH-8 (human T-cell) cell line. The note with it: read-out: CD50 (the source's name). It is filed as functional. The gist of the method:
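Uninfected ATH-8 cells; the value is the dose that reduces viability by 50%. Concentrations tested up to […].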

A short description of assay [2]: In vitro effective dose which provides 50% protection of ATH-8 cells against the cytopathic effect of HIV; range 5-10 uM. Format: functional. The note with it: Homo sapiens, read-out: ED50 (the source's name).
Assay [3] can be described thus: In vitro effective dose which provides 50% protection of ATH-8 cells against the cytopathic effect of HIV. Format: functional. As to conditions: Homo sapiens, read-out: ED50 (the source's name). A digest of the protocol:
(§1)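 ATH-8 cells infected with HIV-1 (HTLV-III_B strain) and read as the dose giving 50% protection against viral cytopathic effect. Reported as a range from ≥3 experiments, each including a standard such as AZT.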

Assay [4] is described as follows: In vitro effective dose which provides 50% protection of ATH-8 cells against the cytopathic effect of HIV; range 10-50 uM. Format: functional. The note with it: Homo sapiens, read-out: ED50 (the source's name). The gist of the method: as §1
Background: Protection from cytopathic effect is a common read-out in antiviral testing.

Assay [5] concerns Human immunodeficiency virus 1. Nature of the assay: Concentration required to inhibit HIV replication by 50%. It is filed as functional, organism-based. The gist of the method: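 Human PBM from a normal donor, isolated by Ficoll-Hypaque and stimulated with PHA (5 μg/mL) for 24 h in RPMI 1640/15% FBS/IL-2. Cells plated at 5 × 10⁵ per well and infected with 20 TCID₅₀ of AZT-resistant patient isolate HIV-1 ERS 205pre, with drug added. Incubated at 37 °C for 7 days; half the medium and drug replaced on day 4. Day-7 supernatant p24 gag measured by radioimmunoassay.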

Assay [6] is described as follows: In vitro effective dose which provides 50% protection of ATH-8 cells against the cytopathic effect of HIV; range 5-15 uM. Format: functional. The note with it: Homo sapiens, read-out: ED50 (the source's name). A digest of the protocol: as §1
Assay [7] is described as follows: In vitro effective dose which provides 50% protection of ATH-8 cells against the cytopathic effect of HIV; Range 5-10 uM. It is filed as functional. As to conditions: Homo sapiens, read-out: ED50 (the source's name).

For the compound `Nc1ncnc2c1ncn2[C@H]1CC[C@@H](CO)O1`, the CC50 in assay [1] was greater than 200 µM. In assay [2], the EC50 is 5 µM.
Take `Nc1ccn([C@H]2CO[C@@H](CO)C2)c(=O)n1`: the CC50 in assay [1] is greater than 100 µM. Besides, in assay [3], the EC50 is greater than 100 µM.
Regarding `Nc1nc(O)c2ncn([C@H]3CO[C@@H](CO)C3)c2n1`, the CC50 in assay [1] is greater than 500 µM. The EC50 in assay [4] was 10 µM. In assay [5], the midpoint of inhibition, the IC50, lay at 17.5 µM.
As for `Nc1ncnc2c1ncn2[C@H]1CO[C@@H](CO)C1`, the CC50 in assay [1] is greater than 100 µM. The EC50 in assay [6] turned out to be 5 µM. The IC50 – broadly, the concentration at which inhibition is half-maximal – in assay [5] was determined as 8.2 µM.
As to `Cc1cn([C@H]2CO[C@@H](CO)C2)c(=O)[nH]c1=O`, in assay [1], the CC50 was greater than 100 µM. Further, in assay [3], the EC50 is greater than 100 µM.
Turning to `OC[C@H]1C[C@@H](n2cnc3c(O)ncnc32)CO1`, the CC50 in assay [1] was greater than 100 µM. Moreover, the EC50 in assay [3] was greater than 100 µM.
`Nc1nc(O)c2ncn([C@H]3CC[C@@H](CO)O3)c2n1`: the CC50 in assay [1] is greater than 200 µM. Moreover, the EC50 in assay [7] came out at 5 µM.
`O=c1[nH]cnc2c1ncn2[C@H]1CC[C@@H](CO)O1` [DIDANOSINE]: it took 1.28 µM to reach half-maximal inhibition in assay [5] (IC50).

The record behind these values is ChEMBL document CHEMBL1126179, “Synthesis and anti-HIV activity of isonucleosides” (J Med Chem, 1992).
